SR-BI DiI inh – mouse SR-BI HDL lipid transfer inhibition. Q61009. ldlA[mSR-BI] CHO cells, DiI-HDL uptake fluorescence, 3 h. inhibition, % at 12.5 µM. hit rate 0.96% among 320,000;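 active means mean replicate inhibition of at least 70% and a set share of replicates each scoring 70 or more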;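 further: 0% = median of neutral control wells and 100% = median of positive control wells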
Target sequence (Q61009 whole entry, looked up): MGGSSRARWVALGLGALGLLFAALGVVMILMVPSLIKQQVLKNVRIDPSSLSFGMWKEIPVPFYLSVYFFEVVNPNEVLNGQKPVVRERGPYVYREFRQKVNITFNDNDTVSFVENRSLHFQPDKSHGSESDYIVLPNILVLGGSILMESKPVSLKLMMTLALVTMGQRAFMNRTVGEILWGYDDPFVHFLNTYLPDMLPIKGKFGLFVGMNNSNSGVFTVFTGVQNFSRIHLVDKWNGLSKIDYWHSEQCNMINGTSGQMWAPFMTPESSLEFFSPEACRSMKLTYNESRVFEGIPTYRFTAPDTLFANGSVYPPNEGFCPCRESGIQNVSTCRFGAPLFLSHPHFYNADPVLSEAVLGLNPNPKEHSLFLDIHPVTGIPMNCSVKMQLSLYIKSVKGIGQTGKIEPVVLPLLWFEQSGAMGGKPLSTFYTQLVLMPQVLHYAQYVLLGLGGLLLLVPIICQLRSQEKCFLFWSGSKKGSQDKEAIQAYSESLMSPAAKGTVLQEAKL
dFosB act – activators of mouse delta FosB homodimer. P13346. hit rate 0.99% among 340,000. purified delta FosB, TAMRA-CDK5 oligo fluorescence polarization; percent of positive-control signal above neutral wells. AID 493131. activation, % at 25 µM;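 active means mean activation above about 17%, with every replicate also reaching it, limit read from the data, passing the limit was not always enough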
SR-BI DiI-HDL act – activators of SR-BI mediated HDL lipid uptake; hit rate 0.096% among 320,000; CHO ldlA[mSR-BI] cells, DiI-HDL uptake fluorescence, 3 h; 100 = double the neutral-control signal; activation, % at 12.5 µM; AID 504775;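 active means mean replicate activation of at least 60% and every replicate at or above 60%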;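 further: 0% = median plate neutral-control signal and 100% = twice that signal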
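Test system: SR-BI-overexpressing, LDLR-lacking CHO cells; Also added: labelled HDL, 10 µg/mL; Measured by: bottom-read cell fluorescence after medium removal, ex 550/em 595 nm; Timing: 3 h uptake period with compound, 37 °C; Buffer or medium: F12, 0.5% BSA, 25 mM HEPES; Doses: single compound concentration, delivered by pin transfer.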
PvdQ inh – blocks Pseudomonas aeruginosa PvdQ acylase activity; purified PvdQ acylase, fluorescence plate reader; inhibition, % at 10 µM; hit rate 0.063% among 340,000; AID 488965; in the data active means inhibition above about 30%, passing the limit was not always enough;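 further: 0% = vehicle neutral wells and 100% = reference inhibitor wells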
rRNA inh HTS – inhibitors of bacterial rRNA selective over humanized ribosomes | GFP signal change (wild-type ribosome), % (concentration not given with the values) | hit rate 1.6% among 350,000 | E. coli WT GFP vs humanized-ribosome RFP mutants, fluorescence, 24 h; hits give low values; DMSO median 0, no signal -100;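 active means significant combined selectivity score with lowered wild-type GFP, culture density cut under 30%, mutant RFP and density less affected; inactive means any of these conditions unmet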
XiGFP reactiv – reactivates the inactive X chromosome in mouse fibroblasts | XiGFP mouse fibroblasts, % GFP-positive cells imaging, 3 d; cells co-treated with 5-aza-dC sensitizer; scaled so ellipticine positive control = 100% | activation, % at 7.58 µM | hit rate 0.055% among 360,000 | AID 743238;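 active means mean normalized replicate activation at least 10% and every replicate at or above 10%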;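 further: 0% = median of on-plate neutral control wells and 100% = ellipticine 6 µM median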
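Schedule: 3 d treatment, 15 min room-temperature fixation; system: 68-5-11 XiGFP fibroblast line; buffer or medium: DMEM plus 5-aza-dC sensitizer; control set: ellipticine 6 µM positive control; compound: one concentration, pinned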
Starred values were filed as active, the others as inactive; · = no result shown. Only some compounds are listed: those with a hit (about 2.6% of all), similar ones and a draw of the others.

SMILES	SR-BI DiI inh	dFosB act	SR-BI DiI-HDL act	PvdQ inh	rRNA inh HTS	XiGFP reactiv
N#Cc1c(NC(=O)c2ccccc2)sc2c1CCCCC2	78*	3	-78	6	·	·
CCN(CC)CC(=O)Nc1sc(C)cc1C(=O)c1ccc(C)cc1	46	-2	-46	-7	-13	0
O=C(c1ccccc1Cl)N1CCN(c2ccccn2)CC1	-27	-5	27	-20	·	·
O=C(NC1CCS(=O)(=O)C1)c1cccc(Br)c1 (stereo unspecified)	-16	1	16	41*	2	0
O=C(CNC(=O)c1ccccc1Br)N/N=C/c1cc(Br)ccc1O	-14	32*	14	13	·	0
O=C(Nc1cc(F)ccc1F)N1CCCCN2[C@H](CO)[C@H](c3ccc(-c4ccncc4)cc3)[C@@H]2C1	·	·	·	·	-1	0
CCCCNC(=S)Nc1ccccc1Cc1ccccc1	15	-4	-15	-4	-43*	0
Cc1cc(C)cc(OCC(=O)OCC(=O)NCCC2=CCCCC2)c1	-20	-8	20	4	·	0
COc1ccc(-c2c(C(=O)c3ccccc3)[nH]c(N)c2C(=O)NC2CC2)cc1OC	·	·	·	·	1	0
COc1ccc(C(=O)Nc2nnc(CC(=O)N/N=C/c3ccc(O)cc3O)s2)cc1	33	36*	-33	6	3	0
COc1ccc(S(=O)(=O)Nc2c(NC3CCCCC3)c3ccccc3oc2=O)cc1	10	-2	-10	9	-38	0
CCN(CCO)c1ncnc2onc(-c3ccc(F)cc3)c12	-21	4	21	-9	-1	0
CCOC(=O)c1ccsc1NC(=O)c1ccco1	-9	-21	9	-9	14	0
Cc1cc(C(=O)COC(=O)Cc2n[nH]c(=O)c3ccccc23)c(C)n1-c1ccc2c(c1)OCO2	17	-6	-17	-12	-25*	0
COc1ccccc1-c1cnc2c(Nc3cccc(OC(F)(F)C(F)F)c3)nccn12	·	·	·	·	11	0
NC1=NC[C@@H](Cc2ccc(O)cc2)N1CCC12CC3CC(CC(C3)C1)C2	-4	-3	4	5	-36	0
COc1ccccc1NC(=O)NNC(=O)c1cc2ccccc2cc1O	94*	14	-94	-5	-16	0
O=c1ccc(Oc2nc(N3CCOCC3)nc(N3CCOCC3)n2)nn1-c1ccccc1	-16	-4	16	-6	·	·
O=C(Nc1ccc(Cl)cc1)N1CCC(c2nc(-c3ccc(F)cc3)no2)CC1	45	-4	-45	-22	-8	·
CN(C)CCN(C(=O)c1ccc2ccccc2c1)c1nc2ccc(F)cc2s1	17	26*	-17	-7	·	·
CS(=O)(=O)N1Cc2ccccc2CC1C(=O)O (stereo unspecified)	-45	-1	45	-9	16	0
Cc1ccc(S(=O)(=O)NCCC(C)C)cc1[N+](=O)[O-]	-1	-1	1	53*	6	0
C[C@H](CO)N1C[C@H](C)[C@H](CN(C)S(=O)(=O)c2ccc(F)cc2)Oc2c(NS(C)(=O)=O)cccc2C1=O	·	·	·	·	4	0
CCOCCCn1c(SCC(=O)Nc2ccccc2OC)nc2ccccc2c1=O	21	-1	-21	2	-13	0
CCOc1ccccc1N1C(=O)CC(Sc2ccccc2N)C1=O (stereo unspecified)	·	·	·	·	-6	0
SMILES	SR-BI DiI inh	dFosB act	SR-BI DiI-HDL act	PvdQ inh	rRNA inh HTS	XiGFP reactiv
CCC/C(=C1/c2ccccc2C(=O)N1c1ccccc1)c1c(C)noc1C	·	·	·	·	-25*	0
COc1ccccc1C1CC(c2ccc(Br)cc2)=NN1C(=O)c1cccnc1 (stereo unspecified)	74*	-3	-74	-4	·	0
Cn1c(=S)n(/N=C/c2cccs2)c2ccccc21	-262	1	262*	0	11	0
CC(OC(=O)c1ccc(Cl)c(S(=O)(=O)Nc2ccc(F)cc2)c1)C(=O)NC(N)=O (stereo unspecified)	·	-9	·	-11	-26*	0
COc1ccccc1N1CCN(/N=C(\C)c2ccc(O)cc2)CC1	18	-9	-18	-14	11	0
C[C@H]1CN([C@@H](C)CO)C(=O)c2cc(NC(=O)Nc3ccccc3)ccc2O[C@H]1CN(C)S(=O)(=O)c1ccccc1	·	·	·	·	-4	0
CN(C)c1ccc(C=C2C=C(c3ccccc3)OC2=O)cc1	·	·	·	·	1	0
CCC(=O)Nc1ccc2c(c1)C(=O)N(C)C[C@H](OC)[C@@H](C)CN(CCC(F)(F)F)[C@H](C)CO2	·	·	·	·	-2	0
Nc1ccc(Nc2nc(-c3ccncc3)cs2)cc1	3	-17	-3	-9	-17*	·
Oc1ccccc1/C=N/NC(=S)NC1CC2C=CC1C2 (stereo unspecified)	43	-5	-43	4	-39*	0
CCOC(=O)N1CCN(C2=C(NS(=O)(=O)c3ccc(Br)cc3)C(=O)c3ccccc3C2=O)CC1	·	·	·	·	-8	1
O=C(Cc1csc(NC(=O)Nc2cccc(Cl)c2)n1)NCc1cccnc1	20	-15	-20	-13	-2	0
COc1ccc(NC(=O)C(NC(=O)Cc2cccs2)c2ccc(C)cc2)cc1 (stereo unspecified)	-65	1	65*	-9	11	0
CC1=CC(=C(C#N)C#N)C=C(C)N1CCN1CCNCC1	-23	19*	23	1	3	0
COc1ccc(NC(=O)CCN(c2ccc(OC)cc2)S(=O)(=O)c2ccc(C)c(C)c2)cc1	-2	-9	2	6	-27*	0
CCC(=O)N1CC2(C1)CN(C(=O)Nc1ccc(F)cc1)[C@@H](CO)c1c2c2ccc(OC)cc2n1C	·	·	·	·	-6	0
COc1ccc(F)cc1C(=O)C1CCCN(C(=O)c2ocnc2C)C1 (stereo unspecified)	-19	3	19	-12	-5	0
CCCCN(CC)CCCNC(=O)c1cc2c(-c3ccc(OC)c(OC)c3)nn(C)c2s1	13	37*	-13	-3	-10	0
COc1ccc(-c2cc(C(=O)NCC3CCCO3)c3cc(C)ccc3n2)cc1 (stereo unspecified)	72*	-15	-72	7	5	0
C[C@@H]1CN([C@@H](C)CO)C(=O)c2cc(C#Cc3cccc(F)c3)cnc2O[C@H]1CN(C)C(=O)C1CCOCC1	·	·	·	·	-2	1
CCN(CC)C(=O)CSc1nc2c(sc(=S)n2-c2ccc(C)cc2C)c(=O)[nH]1	-7	1	7	-3	-27*	0
CCN(CC(=O)Nc1cc(Cl)ccc1C)C(=O)CCc1nc2ccccc2c(=O)[nH]1	4	-14	-4	1	13	0
O=C(CCCN1C(=O)/C(=C\c2cccs2)SC1=S)NNC(=O)c1ccncc1	6	7	-6	4	12	0
O/N=C/c1ccnc(SCc2ccccc2)n1	4	-3	-4	-14	-16*	0
COc1cc(/C=N/Nc2nc(C)cc(C)n2)ccc1OC(=O)c1ccco1	-5	-3	5	0	·	·
